The source made the active and inactive calls. No cut-off for these calls is given here.
Columns and labels:
Tubulin (Bos taurus) [1] = target: T1, Tubulin (Bos taurus) (UniProt Q6B856+Q862L2+Q862F3); assay: Inhibition of [3H]colchicine binding to tubulin in bovine brain homogenate at 5 uM incubated for 10 mins by DEAE-cellulose filter assay; format: tissue-based
[2] = system: Tubulin (Rattus norvegicus); assay: Induction of microtubule depolymerization in rat A10 cells at 2 times EC50 incubated for 18 hrs by indirect immunofluorescence analysis
HeLa [3] = assay: Relative ratio of IC50 for human HeLa cells expressing wild type beta3 tubulin to IC50 for human HeLa cells; format: functional
HeLa [4] = assay: Antiproliferative activity against multidrug resistant human HeLa cells expressing wild type beta3 tubulin after 48 hrs by SRB assay; format: functional, cell-based
Summary of the method: (§1)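 SRB assay; IC50 is the mean of three independent experiments, each run in triplicate. Cells were kept at 37 °C under 5% CO2. HeLa and SK-OV-3 lines (parental and MDR1-M6/6) were grown in Basal Medium Eagle with 10% FBS, 1% GlutaMAX and 50 µg/mL gentamycin. HeLa WTβIII was grown in DMEM with 10% FBS.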

Tubulin (Bos taurus) [5] = target: T1, Tubulin (Bos taurus); assay: Displacement of [3H]colchicine from tubulin in bovine brain homogenate at 1 uM incubated for 10 mins by DEAE-cellulose filter assay; format: tissue-based
Tubulin = Tubulin (Bos taurus, UniProt Q6B856+Q862L2+Q862F3); assay: Inhibition of tubulin assembly in bovine brain […] assessed as reduction in turbidity increase preincubated for 15 mins followed by GTP addition measured for 20 mins by spectrophotometric analysis
Summary of the method: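 Purified bovine brain tubulin, 1.0 mg/mL (10 µM), was preincubated 15 min at 30 °C in 0.8 M monosodium glutamate (pH 6.6) with compound and 4% DMSO. Mixtures were chilled and 0.4 mM GTP added. Turbidity was followed for 20 min at 30 °C. IC50 is the concentration halving the turbidity increase, interpolated between tested concentrations.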

SK-OV-3 [6] = assay: Antiproliferative activity against multidrug resistant human SKOV3 cells expressing MDR1-M6/6 after 48 hrs by SRB assay; format: functional, cell-based; conditions: SK-OV-3, 48 h; summary of the method: as §1
HeLa [7] = assay: Antiproliferative activity against human HeLa cells after 48 hrs by SRB assay; format: functional, cell-based; summary of the method: as §1
SK-OV-3 [8] = assay: Cytotoxicity against human SKOV3 cells assessed as growth inhibition after 48 hrs by SRB assay; format: functional, cell-based; conditions: SK-OV-3, 48 h; summary of the method: as §1
Tubulin (Homo sapiens) = Tubulin (Homo sapiens) (UniProt P68371+Q9H4B7+P0DPH7+P68366+Q13509+Q71U36+P04350+Q3ZCM7+P07437+P68363+Q9BQE3+Q6PEY2+Q13885+Q9BVA1+Q9BUF5); assay: Induction of microtubule disruption in human HeLa cells assessed as multipolarization of spindle at 5 times IC50 incubated for 18 hrs by indirect immunofluorescence analysis relative to vehicle-treated control; format: cell-based
Summary of the method: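 Mitotic spindles and microtubules were imaged by indirect immunofluorescence with a β-tubulin antibody and compared with vehicle-treated cells.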

HeLa [9] = assay: Cell cycle arrest in human HeLa cells assessed as accumulation at G2/M phase at 5 times IC50 after 18 hrs by flow cytometry (reference value: 17.11 +/- 1.09%); format: functional
SK-OV-3 [10] = assay: Relative ratio of IC50 for human SKOV3 cells expressing MDR1-M6/6 to IC50 for human SKOV3 cells; format: functional
Summary of the method: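 Rr is the IC50 in Pgp-expressing SK-OV-3 MDR1-M6/6 cells divided by the IC50 in parental SK-OV-3 cells. Both IC50s come from the SRB assay, averaging three independent experiments run in triplicate.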

MDA-MB-435 = assay: Antitumor activity against human MDA-MB-435 cells xenografted in nude mouse assessed as tumor growth inhibition at 20 mg/kg, ip dosed on days 0 , 2, 4, 6, 8 and 11 relative to control

Row | Compound | inhibition (Tubulin (Bos taurus) [1]) [%] | Activity [2] | Ratio IC50 (HeLa [3]) | IC50 (HeLa [4]) [nM] | inhibition (Tubulin (Bos taurus) [5]) [%] | IC50 (Tubulin) [nM] | IC50 (SK-OV-3 [6]) [nM] | IC50 (HeLa [7]) [nM] | IC50 (SK-OV-3 [8]) [nM] | Activity (Tubulin (Homo sapiens)) | Activity (HeLa [9]) [%] | Ratio IC50 (SK-OV-3 [10]) | TGI (MDA-MB-435)
1 | CCCN(c1ccc(OC)cc1)c1ncnc2occ(C)c12 | 92 | Active | 1 | 35.3 | 75 | 1100 | 71 | 33.8 | 40.3 | Active | 89.25 | 1.8 | 
2 | CCc1ccc(N(C)c2ncnc3occ(C)c23)cc1 |  | Active | 1.3 | 159 |  |  | 162 | 120 | 156 | Active | 76.19 | 1 | 
3 | CCN(c1ccc(OC)cc1)c1ncnc2occ(C)c12 | 95 | Active | 0.9 | 14.6 | 84 | 970 | 18.3 | 15.8 | 14.5 | Active | 63.76 | 1.3 | 
4 | COc1ccc(N(c2ncnc3occ(C)c23)C(C)C)cc1 | 47 |  |  |  |  | 3000 |  |  |  |  |  |  | 
5 | CSc1ccc(N(C)c2ncnc3occ(C)c23)cc1 | 94 | Active | 0.9 | 14.9 | 79 | 1200 | 32.1 | 15.7 | 18.6 | Active | 64.09 | 1.7 | 
6 | CCCCN(c1ccc(OC)cc1)c1ncnc2occ(C)c12 | 87 | Active | 1 | 116 | 61 | 1300 | 200 | 111 | 148 | Active | 64.96 | 1.4 | 
7 | CC(=O)O[C@H]1C(=O)[C@@]2(C)[C@H]([C@H](OC(=O)c3ccccc3)[C@]3(O)C[C@H](OC(=O)[C@H](O)[C@@H](NC(=O)c4ccccc4)c4ccccc4)C(C)=C1C3(C)C)[C@]1(OC(C)=O)CO[C@@H]1C[C@@H]2O |  |  |  |  |  |  |  |  |  |  |  |  | Active
8 | COc1ccc(/C=C\c2cc(OC)c(OC)c(OC)c2)cc1O [COMBRETASTATIN A4] |  |  |  |  |  |  |  |  |  |  | 67.58 |  | 

— ChEMBL document CHEMBL4477200, “Design, Synthesis, and Preclinical Evaluation of 4-Substituted-5-methyl-furo[2,3-d]pyrimidines as Microtubule Targeting Agents That Are Effective against Multidrug Resistant Cancer Cells” (J Med Chem, 2016)
